Experimental data as given in ChEMBL document CHEMBL1208663, “Synthesis of 2-substituted-N-[4-(1-methyl-4,5-diphenyl-1H-imidazole-2-yl)phenyl]acetamide derivatives and evaluation of their anticancer activity” (Eur J Med Chem, 2010).
Values after ≈ are worked out from the molar mass of the structure shown. Active and inactive are the calls of the source. The calls are words filed in the database; no cut-off is given here.

Legend:
MCF7 [1] = experiment: Cytotoxicity against human MCF7 cells at 16 ug/ml after 24 hrs by MTT assay; type: functional
Outline: (§1)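 MCF-7 cells grown in DMEM with 1 mM pyruvate, 10 µg/mL insulin, 10% FBS and penicillin/streptomycin at 37 °C, 5% CO2. Exposed 24 h to 0.64–80 µg/mL (DMSO stocks diluted in medium). MTT added, A540 measured. Percent viability relative to untreated cells; IC50 derived. Three experiments with four wells per concentration.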

HT-29 [2] = experiment: Cytotoxicity against human HT-29 cells at 32 ug/ml after 24 hrs by MTT assay; type: functional
Outline: (§2)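 HT-29 cells grown in McCoy's 5A with 10% FBS and penicillin/streptomycin at 37 °C, 5% CO2. Treated 24 h with 0.64, 1.6, 6.4, 16, 32 or 80 µg/mL (DMSO stock diluted in medium). MTT added, absorbance read at 540 nm. Viability taken relative to untreated control (100%); IC50 calculated. Four wells per concentration, three repeat experiments.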

MCF7 [3] = experiment: Cytotoxicity against human MCF7 cells at 32 ug/ml after 24 hrs by MTT assay; type: functional; outline: as §1
MCF7 [4] = experiment: Cytotoxicity against human MCF7 cells at 6.4 ug/ml after 24 hrs by MTT assay; type: functional; outline: as §1
HT-29 [5] = experiment: Cytotoxicity against human HT-29 cells at 1.6 ug/ml after 24 hrs by MTT assay; type: functional; outline: as §2
MCF7 [6] = experiment: Cytotoxicity against human MCF7 cells at 0.64 ug/ml after 24 hrs by MTT assay; type: functional; outline: as §1
MCF7 [7] = experiment: Cytotoxicity against human MCF7 cells at 80 ug/ml after 24 hrs by MTT assay; type: functional; outline: as §1
HT-29 [8] = experiment: Cytotoxicity against human HT-29 cells after 24 hrs by MTT assay; type: functional, cell-based; settings: HT-29, 24 h; outline: as §2
HT-29 [9] = experiment: Cytotoxicity against human HT-29 cells at 6.4 ug/ml after 24 hrs by MTT assay; type: functional; outline: as §2
MCF7 [10] = experiment: Cytotoxicity against human MCF7 cells at 1.6 ug/ml after 24 hrs by MTT assay; type: functional; outline: as §1
HT-29 [11] = experiment: Cytotoxicity against human HT-29 cells at 16 ug/ml after 24 hrs by MTT assay; type: functional; outline: as §2
MCF7 [12] = experiment: Cytotoxicity against human MCF7 cells after 24 hrs by MTT assay; type: functional, cell-based; settings: MCF7, 24 h; outline: as §1
HT-29 [13] = experiment: Cytotoxicity against human HT-29 cells at 0.64 ug/ml after 24 hrs by MTT assay; type: functional; outline: as §2
HT-29 [14] = experiment: Cytotoxicity against human HT-29 cells at 80 ug/ml after 24 hrs by MTT assay; type: functional; outline: as §2
HT-29 [15] = experiment: Inhibition of DNA synthesis in human HT-29 cells after 48 hrs by BrdU incorporation assay; type: functional, cell-based
Outline: (§3)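 HT-29 cells (McCoy's 5A, 10% FBS) seeded at 1 × 10^3 cells/mL. Exposed to three concentrations for 24 h and 48 h at 37 °C, with DMSO solvent control. BrdU label for 2 h, then fixation and anti-BrdU-POD for 90 min. Substrate colour read at 492 nm with blank subtracted. Triplicate wells, three experiments.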

HT-29 [16] = experiment: Induction of apoptosis in human HT-29 cells assessed as DNA fragmentation after 24 hrs by gel electrophoresis
MCF7 [17] = experiment: Inhibition of DNA synthesis in human MCF7 cells after 48 hrs by BrdU incorporation assay; type: functional, cell-based
Outline: (§4)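 MCF-7 cells (DMEM, pyruvate, insulin, 10% FBS) seeded at 1 × 10^3 cells/mL. Treated at three concentrations for 24 h or 48 h at 37 °C against DMSO control. Labelled with BrdU for 2 h, fixed, then anti-BrdU-POD for 90 min. Colorimetric substrate read at 492 nm after blank subtraction. Triplicate wells, repeated three times.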

HT-29 [18] = experiment: Inhibition of DNA synthesis in human HT-29 cells by BrdU incorporation assay; type: functional, cell-based; settings: TDE = time-dependent effect; outline: as §3
MCF7 [19] = experiment: Inhibition of DNA synthesis in human MCF7 cells by BrdU incorporation assay; type: functional, cell-based; settings: TDE = time-dependent effect; outline: as §4

Row | Structure (SMILES) | Activity (MCF7 [1]) [%] | Activity (HT-29 [2]) [%] | Activity (MCF7 [3]) [%] | Activity (MCF7 [4]) [%] | Activity (HT-29 [5]) [%] | Activity (MCF7 [6]) [%] | Activity (MCF7 [7]) [%] | IC50 (HT-29 [8]) [µg/mL] | Activity (HT-29 [9]) [%] | Activity (MCF7 [10]) [%] | Activity (HT-29 [11]) [%] | IC50 (MCF7 [12]) [µg/mL] | Activity (HT-29 [13]) [%] | Activity (HT-29 [14]) [%] | inhibition (HT-29 [15]) | Activity (HT-29 [16]) | inhibition (MCF7 [17]) | inhibition (HT-29 [18]) | inhibition (MCF7 [19])
1 | Cn1c(-c2ccc(NC(=O)CN3CCN(c4ccccc4)CC3)cc2)nc(-c2ccccc2)c1-c1ccccc1 | 59.6 | 60.5 | 63.6 | 37.7 | 26 | 12.1 | 72.5 | 8.6 (≈ 16.3 µM) | 46.5 | 21.3 | 55.4 | 10.7 (≈ 20.3 µM) | 17.3 | 63.7 | – | – | – | – | –
2 | Cn1c(-c2ccc(NC(=O)CSC3=NCCS3)cc2)nc(-c2ccccc2)c1-c1ccccc1 | 41.8 | 59.4 | 52.5 | 18.6 | 30.4 | 10.3 | 70 | 21 (≈ 43.3 µM) | 31 | 16.2 | 43.3 | 26.7 (≈ 55.1 µM) | 16.8 | 75.2 | – | – | – | – | –
3 | CN1CCN(CC(=O)Nc2ccc(-c3nc(-c4ccccc4)c(-c4ccccc4)n3C)cc2)CC1 | 30.1 | 49.1 | 46.2 | 28.6 | 27.4 | 1.1 | 50.3 | 35.5 (≈ 76.2 µM) | 28.8 | 2.9 | 33.7 | 76.5 (≈ 164 µM) | 18.8 | 53.1 | – | – | – | – | –
4 | Cn1c(-c2ccc(NC(=O)CN3CCN(Cc4ccc(Cl)cc4)CC3)cc2)nc(-c2ccccc2)c1-c1ccccc1 | 46.2 | 55.6 | 52.8 | 33.4 | 16.4 | 4.8 | 52.9 | 12 (≈ 20.8 µM) | 41.5 | 11.8 | 52.9 | 21 (≈ 36.4 µM) | 11.3 | 60.7 | – | – | – | – | –
5 | Cn1nnnc1SCC(=O)Nc1ccc(-c2nc(-c3ccccc3)c(-c3ccccc3)n2C)cc1 | 63.7 | 84 | 77.5 | 55.9 | 49.8 | 21.9 | 77.7 | 1.6 (≈ 3.32 µM) | 60.6 | 34.3 | 72.5 | 4.5 (≈ 9.34 µM) | 38 | 89 | Dose-dependent effect | Active | Dose-dependent effect | tde | tde
6 | CN(C)CCN1CCN(CC(=O)Nc2ccc(-c3nc(-c4ccccc4)c(-c4ccccc4)n3C)cc2)CC1 | 19.4 | 29.8 | 25.8 | 11.1 | 8 | 1.2 | 34.7 | > 80 | 12.2 | 1.9 | 28.2 | > 80 | 3.1 | 45.4 | – | – | – | – | –
7 | Cn1c(-c2ccc(NC(=O)CSc3nc4ccccc4s3)cc2)nc(-c2ccccc2)c1-c1ccccc1 | 50.3 | 66 | 59 | 27 | 15.3 | 0.9 | 76.6 | 18 (≈ 33.8 µM) | 36.8 | 2.1 | 47.2 | 15.8 (≈ 29.7 µM) | 9.8 | 82.7 | – | – | – | – | –
